3 molecules from ChEMBL document CHEMBL3271979, “Inhibition of solid tumors by nitrosoureas. 1. Lewis lung carcinoma” (1977) can be followed below.

Molecules are shown by their SMILES. The source made the active and inactive calls. The rule behind the calls is not given here.

A short description of experiment [1]: Antitumor activity against mouse early Lewis lung carcinoma allografted in BDF1 mouse assessed as increase in host life span at 60 mg/kg, ip administered as single dose on 1 or 2 days post-tumor implantation. To be noted: route intraperitoneal. The format is functional. In outline: (§1)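 BDF1 mice (C57Blk/6 × DBA/2) implanted sc by trocar with ~40 mg Lewis lung tumor fragments from bacteriologically sterile donor tumors. Single ip dose on day 1 or 2, as a solution or suspension in water (CMC or gum acacia) or saline (HPC or Tween 80). Read-out is […]. Same-dose toxicity controls were run in nontumor-bearing mice.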

Experiment [2] can be described thus: Antitumor activity against mouse early Lewis lung carcinoma allografted in BDF1 mouse assessed as increase in host life span at 40 mg/kg, ip administered as single dose on 1 or 2 days post-tumor implantation. Format: functional. Particulars: route intraperitoneal. In outline: as §1
Experiment [3] in a line: Antitumor activity against mouse early Lewis lung carcinoma allografted in BDF1 mouse assessed as increase in host life span at 26 mg/kg, ip administered as single dose on 1 or 2 days post-tumor implantation. To be noted: route intraperitoneal. Format: functional. A digest of the protocol:
as §1

Experiment [4] relates to Mus musculus. Description: Antitumor activity against mouse advanced Lewis lung carcinoma allografted in BDF1 mouse assessed as disease cure at 37 mg/kg, ip administered as single dose on 7th day post-tumor implantation measured for 80 days post-drug treatment. More on the design: dose 37 mg/kg. The format is functional, organism-based. In outline: (§2)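 BDF1 mice (C57Blk/6 × DBA/2) implanted sc by trocar with Lewis lung tumor fragments of about 40 mg, taken only from bacteriologically sterile donor tumors. Mice bearing tumors of about 400 mg (day 6-7) were selected. Each received a single ip dose on day 7, at or below the LD10 in normal mice. Groups were of 10 mice. Tumor weight was taken from calipers as w = ab²/2, measured at least twice weekly. Matched non-tumor mice served as toxicity controls.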

Experiment [5] concerns Mus musculus. Put plainly: Antitumor activity against mouse advanced Lewis lung carcinoma allografted in BDF1 mouse assessed as disease cure at 25 mg/kg, ip administered as single dose on 7th day post-tumor implantation measured for 80 days post-drug treatment. Format: functional, organism-based. More on the design: dose 25 mg/kg. A digest of the protocol: as §2
Experiment [6] has as its system Mus musculus. Put plainly: Antitumor activity against mouse advanced Lewis lung carcinoma allografted in BDF1 mouse assessed as disease cure at 16 mg/kg, ip administered as single dose on 7th day post-tumor implantation measured for 80 days post-drug treatment. The format is functional, organism-based. More on the design: dose 16 mg/kg. A digest of the protocol: as §2

A short description of experiment [7]: Antitumor activity against mouse advanced Lewis lung carcinoma allografted in BDF1 mouse assessed as increase in host life span at 37 mg/kg, ip administered as single dose on 7th day post-tumor implantation. To be noted: route intraperitoneal. The format is functional. In outline: (§3)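 BDF1 mice (C57Blk/6 × DBA/2) implanted sc by trocar with about 40 mg Lewis lung tumor fragments from bacteriologically sterile donors. Advanced-disease groups held tumors of about 400 mg by day 6-7, sized by caliper (w = ab²/2). Single ip injection on day 7, in water or saline vehicle, at or below the LD10 in normal mice. Tumors measured at least twice weekly.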

Experiment [8] in a line: Antitumor activity against mouse advanced Lewis lung carcinoma allografted in BDF1 mouse assessed as increase in host life span at 25 mg/kg, ip administered as single dose on 7th day post-tumor implantation. The format is functional. To be noted: route intraperitoneal. In outline:
as §3

A short description of experiment [9]: Antitumor activity against mouse advanced Lewis lung carcinoma allografted in BDF1 mouse assessed as increase in host life span at 16 mg/kg, ip administered as single dose on 7th day post-tumor implantation. Format: functional. Particulars: route intraperitoneal. In outline:
as §3

Experiment [10] deals with Mus musculus. Put plainly: Antitumor activity against mouse advanced Lewis lung carcinoma allografted in BDF1 mouse assessed as complete regression of established tumor at 37 mg/kg, ip administered as single dose on 7th day post-tumor implantation. More on the design: dose 37 mg/kg. Format: functional, organism-based. In outline: as §2
In experiment [11] the test system is Mus musculus. Put plainly: Antitumor activity against mouse advanced Lewis lung carcinoma allografted in BDF1 mouse assessed as complete regression of established tumor at 25 mg/kg, ip administered as single dose on 7th day post-tumor implantation. Format: functional, organism-based. Also noted: dose 25 mg/kg. In outline:
as §2

For experiment [12], the system named is Mus musculus. Description: Antitumor activity against mouse advanced Lewis lung carcinoma allografted in BDF1 mouse assessed as complete regression of established tumor at 16 mg/kg, ip administered as single dose on 7th day post-tumor implantation. Format: functional, organism-based. More on the design: dose 16 mg/kg. A digest of the protocol:
as §2

Experiment [13] is described as follows: Antitumor activity against mouse early Lewis lung carcinoma allografted in BDF1 mouse assessed as time delay in tumor growth at 60 mg/kg, ip administered as single dose on 1 or 2 days post-tumor implantation. Format: functional. To be noted: route intraperitoneal. In outline:
(§4)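 BDF1 mice (C57Blk/6 × DBA/2) implanted sc by trocar with ~40 mg Lewis lung tumor fragments from bacteriologically sterile donors. A single ip dose was given on day 1 or 2, as a solution or suspension in water or saline with suspending agent, at ≤0.5 ml. Tumors were measured by caliper at least twice weekly, with weight = ab²/2. Delay was taken as the days for the tumor to reach 1 g.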

The nature of experiment [14]: Antitumor activity against mouse early Lewis lung carcinoma allografted in BDF1 mouse assessed as time delay in tumor growth at 40 mg/kg, ip administered as single dose on 1 or 2 days post-tumor implantation. The format is functional. Particulars: route intraperitoneal. A digest of the protocol: as §4
Experiment [15] can be described thus: Antitumor activity against mouse early Lewis lung carcinoma allografted in BDF1 mouse assessed as time delay in tumor growth at 26 mg/kg, ip administered as single dose on 1 or 2 days post-tumor implantation. Format: functional. Particulars: route intraperitoneal. In outline: as §4
The test system of experiment [16] is Mus musculus. Put plainly: Antitumor activity against mouse advanced Lewis lung carcinoma allografted in ip dosed BDF1 mouse assessed as complete regression of established tumor administered as single dose on day 6 or 7 post-tumor implantation. Format: functional, organism-based. A digest of the protocol: as §2
The subject of experiment [17] is Mus musculus. Put plainly: Antitumor activity against mouse advanced Lewis lung carcinoma allografted in ip dosed BDF1 mouse assessed as disease cure administered as single dose on day 6 or 7 post-tumor implantation. The format is functional, organism-based. A digest of the protocol:
as §2

Experiment [18] can be described thus: Antitumor activity against mouse advanced Lewis lung carcinoma allografted in ip dosed BDF1 mouse assessed as increase in host lifespan administered as single dose on day 6 or 7 post-tumor implantation. Format: functional. In outline: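 Advanced Lewis lung model: about 40 mg fragments implanted sc by trocar into BDF1 mice, and mice with tumors of about 400 mg (day 6-7) selected. Tumor weight from calipers, w = ab²/2. Agent given as one ip dose in distilled water or physiological saline. Nontumor-bearing mice received matching doses as toxicity controls.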

In experiment [19] the test system is Mus musculus. Description: Antitumor activity against mouse advanced Lewis lung carcinoma allografted in BDF1 mouse assessed as disease cure at 36 mg/kg, ip administered as single dose on 7th day post-tumor implantation measured for 80 days post-drug treatment. Also noted: dose 36 mg/kg. Format: functional, organism-based. A digest of the protocol: as §2
Experiment [20] deals with Mus musculus. Description: Antitumor activity against mouse advanced Lewis lung carcinoma allografted in BDF1 mouse assessed as disease cure at 54 mg/kg, ip administered as single dose on 7th day post-tumor implantation measured for 80 days post-drug treatment. The format is functional, organism-based. More on the design: dose 54 mg/kg. A digest of the protocol:
as §2

Experiment [21] in a line: Antitumor activity against mouse advanced Lewis lung carcinoma allografted in BDF1 mouse assessed as increase in host life span at 36 mg/kg, ip administered as single dose on 7th day post-tumor implantation. Format: functional. To be noted: route intraperitoneal. A digest of the protocol: as §3
A short description of experiment [22]: Antitumor activity against mouse advanced Lewis lung carcinoma allografted in BDF1 mouse assessed as increase in host life span at 54 mg/kg, ip administered as single dose on 7th day post-tumor implantation. Format: functional. To be noted: route intraperitoneal. In outline: as §3
Experiment [23] has as its system Mus musculus. Put plainly: Antitumor activity against mouse advanced Lewis lung carcinoma allografted in BDF1 mouse assessed as complete regression of established tumor at 13 mg/kg, ip administered as single dose on 7th day post-tumor implantation. The format is functional, organism-based. Also noted: dose 13 mg/kg. In outline:
as §3

Experiment [24] concerns Mus musculus. Put plainly: Antitumor activity against mouse advanced Lewis lung carcinoma allografted in BDF1 mouse assessed as disease cure at 13 mg/kg, ip administered as single dose on 7th day post-tumor implantation measured for 80 days post-drug treatment. The format is functional, organism-based. More on the design: dose 13 mg/kg. In outline:
as §3

A short description of experiment [25]: Antitumor activity against mouse advanced Lewis lung carcinoma allografted in BDF1 mouse assessed as increase in host life span at 13 mg/kg, ip administered as single dose on 7th day post-tumor implantation. Format: functional. Particulars: route intraperitoneal. In outline:
as §3

Experiment [26] concerns Mus musculus. Description: Antitumor activity against mouse early Lewis lung carcinoma allografted in ip dosed BDF1 mouse assessed as disease cure administered as single dose on 1 or 2 days post-tumor implantation measured for 80 days post-drug treatment. The format is functional. A digest of the protocol: (§5)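 BDF1 mice implanted sc by trocar with ~40 mg Lewis lung fragments from sterile donor tumors. A single ip dose was given on day 1 or 2 after implant, in water or saline vehicle. Cures were scored in animals observed for at least 80 days after treatment. Drug-toxicity controls were matched non-tumor-bearing mice monitored for body weight and deaths.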

Experiment [27] has as its system Mus musculus. Description: Antitumor activity against mouse early Lewis lung carcinoma allografted in ip dosed BDF1 mouse administered as single dose on 1 or 2 days post-tumor implantation measured for 80 days post-drug treatment. The format is functional, organism-based. A digest of the protocol:
as §5

Experiment [28] can be described thus: Ratio of ED50 for antitumor activity against mouse L1210 cells allografted in ip dosed mouse to LD10 for mouse.

The term ILS denotes how much longer treated animals lived than controls.

Turning to `CO[C@H]1CC[C@H](NC(=O)N(CCCl)N=O)CC1`, in experiment [1], the ILS at 60 mg/kg was 18%. Further, in experiment [2], the ILS at 40 mg/kg turned out to be 0%. Further, the increase in lifespan (ILS) at 26 mg/kg in [3] worked out at 18%. The result in [4], in experiment [5], in experiment [6] and in experiment [17] was inactive. Further, the ILS at 37 mg/kg in experiment [7] was 29%. Besides, in experiment [8], the ILS at 25 mg/kg is 29%. Further, in experiment [9], the ILS at 16 mg/kg worked out at 20%. Further, the inhibition entry in [10], in [11], in experiment [12] and in experiment [16] was “inactive” throughout. Besides, the Time in experiment [13] was determined as 9.5 days; in experiment [14], 2 days; in experiment [15], 0 days. The ILS in [18] is >25%.
For `COC(=O)[C@H]1CC[C@@H](NC(=O)N(CCCl)N=O)CC1`, the outcome in experiment [19], in experiment [20] and in [17] was inactive. For the same molecule, in experiment [21], the ILS at 36 mg/kg was determined as 120%. Moreover, the ILS at 54 mg/kg in experiment [22] came out at 100%. For the same molecule, in [16], the inhibition entry is “Active”.
For the molecule `O=NN(CCCl)C(=O)N[C@H]1C(O)O[C@H](CO)[C@@H](O)[C@@H]1O` (stereo partly drawn) [CHLOROZOTOCIN], the inhibition result in experiment [23] and in experiment [16] was “inactive” throughout. For the same molecule, the result in experiment [24], in [26], in [27] and in [17] was inactive. Also, in [25], the ILS at 13 mg/kg stood at 25%. Besides, in experiment [28], the Ratio is 0.4. The ILS in experiment [18] was >25%.
